In ChEMBL document CHEMBL3865847, “The synthesis and biological evaluation of alkyl and benzyl naphthyridinium analogs of eupolauridine as potential antimicrobial and cytotoxic agents” (Bioorg Med Chem, 2016):
Several values for one entry are separate records, joined by “and”; a condition that tells them apart may be missing. Equal entries are not always repeated.

Legend:
Plasmodium falciparum = assay: Antimalarial activity against Plasmodium falciparum D6 infected in RBC after 48 hrs by lactate dehydrogenase assay; format: functional; settings: D6, 48 h
Outline: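 Parasites grown in A+ human erythrocytes in RPMI 1640 with 10% A+ human serum, 25 mM HEPES, 27 mM bicarbonate, 60 µg/mL amikacin, 37 °C under 90% N2/5% O2/5% CO2. Infected cells exposed 48 h in microtiter wells, highest concentration 4.8 µg/mL. Growth read by Malstat reagent (parasite LDH) with nitro blue tetrazolium reduction, absorbance 630 nm.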

[1] = Cytotoxicity against African green monkey Vero cells assessed as cell growth inhibition at 10 ug/ml after 48 hrs by neutral red dye based assay; format: toxicity; settings: chlorocebus sabaeus
Outline: (§1)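 Cells kept in RPMI-1640 with 10% bovine serum and 60 µg/mL amikacin, 37 °C, 5% CO2. Seeded at 25,000 cells/well, left 24 h to adhere. Samples diluted in RPMI added, highest final concentration 10 µg/mL. Growth measured by neutral red uptake after 48 h exposure.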

[2] = Cytotoxicity against human BT549 cells assessed as cell growth inhibition after 48 hrs by neutral red dye based assay; format: functional; settings: BT-549, 48 h; outline: as §1
[3] = tested on: Mycobacterium intracellulare; assay: Antimicrobial activity against Mycobacterium intracellulare ATCC 23068; format: functional
Outline: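 Mycobacterium grown 72 h in Middlebrook medium with OADC supplement, diluted 1:30 in broth. Incubated at 37 °C with diluted samples in 96-well plates, highest final 50 µg/mL, DMSO at most 2.5%. Absorbance at 630 nm. MIC = lowest concentration with 80% growth inhibition relative to controls; IC50 from concentration versus % growth plots.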

[4] = Cytotoxicity against human SK-MEL cells assessed as cell growth inhibition after 48 hrs by neutral red dye based assay; format: functional; outline: as §1
DNA topoisomerase 1 = target: T1, DNA topoisomerase 1 (Homo sapiens, UniProt P11387); assay: Inhibition of human DNA topoisomerase 1 using pHOT1 as substrate after 30 mins by agarose gel electrophoresis
T1 sequence (P11387 whole entry): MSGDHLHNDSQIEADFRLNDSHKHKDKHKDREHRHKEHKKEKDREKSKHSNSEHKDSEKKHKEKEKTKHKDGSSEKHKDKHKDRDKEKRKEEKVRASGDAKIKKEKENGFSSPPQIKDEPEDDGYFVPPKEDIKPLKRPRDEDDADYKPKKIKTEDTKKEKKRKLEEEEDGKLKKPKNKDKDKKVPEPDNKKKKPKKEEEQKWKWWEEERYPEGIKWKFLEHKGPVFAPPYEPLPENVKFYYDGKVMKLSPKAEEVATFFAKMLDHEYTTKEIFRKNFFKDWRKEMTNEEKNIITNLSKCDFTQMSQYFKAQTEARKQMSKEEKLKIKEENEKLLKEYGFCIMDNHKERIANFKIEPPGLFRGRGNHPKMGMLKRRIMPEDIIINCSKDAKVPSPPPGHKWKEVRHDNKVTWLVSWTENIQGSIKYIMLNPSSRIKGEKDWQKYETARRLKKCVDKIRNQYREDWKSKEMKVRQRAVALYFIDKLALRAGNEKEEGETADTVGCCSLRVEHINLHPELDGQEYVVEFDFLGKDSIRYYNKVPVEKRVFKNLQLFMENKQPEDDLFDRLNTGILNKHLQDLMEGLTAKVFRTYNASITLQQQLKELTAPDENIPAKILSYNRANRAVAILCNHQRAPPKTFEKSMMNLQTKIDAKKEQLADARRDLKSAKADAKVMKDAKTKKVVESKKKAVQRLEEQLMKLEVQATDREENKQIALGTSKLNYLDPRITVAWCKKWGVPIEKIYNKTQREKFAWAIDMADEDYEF
Outline: (§2)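 Relaxation of supercoiled to relaxed DNA by TopoI measured with a commercial TopoI drug kit following kit protocol. IC50 calculated from dose-response curves of % inhibition versus concentration.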

Cryptococcus neoformans = assay: Antimicrobial activity against Cryptococcus neoformans ATCC 52657; format: functional
Outline: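 Grown in mycophil broth 72 h, hemocytometer-counted, diluted to 200,000 CFU/mL. Exposed to diluted samples in 96-well plates, maximum final 50 µg/mL (DMSO up to 2.5%), incubated 30 °C. A630 readout. MIC is the lowest concentration inhibiting 80% of growth versus controls; IC50 read from concentration versus % growth graphs.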

[5] = Cytotoxicity against human KB cells assessed as cell growth inhibition after 48 hrs by neutral red dye based assay; format: functional; outline: as §1
[6] = Cytotoxicity against human SKOV3 cells assessed as cell growth inhibition after 48 hrs by neutral red dye based assay; format: functional; settings: SK-OV-3, 48 h; outline: as §1
[7] = Selectivity index, ratio of IC50 for human DNA topoisomerase 1 to IC50 for Candida albicans DNA topoisomerase 1
[8] = Inhibition of Candida albicans DNA topoisomerase 1 using pHOT1 as substrate after 30 mins by agarose gel electrophoresis; outline: as §2
Candida albicans = assay: Antimicrobial activity against Candida albicans B311; format: functional
Outline: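 Cultured in Sabouraud dextrose broth 24 h, counted by hemocytometer, diluted to 10,000 CFU/mL. Added to serially diluted samples in 96-well plates, top final concentration 50 µg/mL (≤2.5% DMSO), incubated 37 °C. Growth by A630. MIC is the lowest concentration giving 80% inhibition against controls; IC50 from concentration versus % growth plots.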

## O=[N+]([O-])c1ccc(C[n+]2ccc3ccnc4c3c2-c2ccccc2-4)cc1.[Br-]
Plasmodium falciparum
  IC50: 0.035 µg/mL
[1]
  Activity: Non-Toxic
[2]
  IC50: 4 µg/mL
[3]
  MIC80: 50 µg/mL
[4]
  IC50: 4.9 µg/mL
DNA topoisomerase 1
  IC50: 50 µM
Cryptococcus neoformans
  IC50: 1.19 µg/mL
  MIC80: 6.25 µg/mL
[5]
  IC50: 1.8 µg/mL
[6]
  IC50: 0.62 µg/mL
[7]
  Ratio IC50: 0.86
[8]
  IC50: 18 µg/mL

## CCN(CC)CCCC(C)Nc1ccnc2cc(Cl)ccc12 (stereo not given) [CHLOROQUINE]
Plasmodium falciparum
  IC50: < 0.02 µg/mL

## Cc1cc2cc[n+](C)c3c2c(n1)-c1ccccc1-3.[I-]
Plasmodium falciparum
  IC50: 0.11 µg/mL
[1]
  Activity: Non-Toxic
DNA topoisomerase 1
  IC50: 12.5 µM
Cryptococcus neoformans
  IC50: 8 µg/mL
  MIC80: 50 µg/mL
[7]
  Ratio IC50: 1.11
[8]
  IC50: 5 µg/mL

## [Br-].c1ccc(C[n+]2ccc3c4c(nc5cc6c(cc53)OCO6)-c3ccccc3-c42)cc1
Plasmodium falciparum
  IC50: 0.0094 µg/mL
[1]
  Activity: Non-Toxic
[2]
  IC50: 1.3 µg/mL
[4]
  IC50: 0.55 µg/mL
DNA topoisomerase 1
  IC50: 1.11 µM
Cryptococcus neoformans
  IC50: 0.57 µg/mL
  MIC80: 3.12 µg/mL
[5]
  IC50: 1 µg/mL
[6]
  IC50: 0.6 µg/mL
Candida albicans
  IC50: 5.17 µg/mL
  MIC80: 12.5 µg/mL
[7]
  Ratio IC50: 1
[8]
  IC50: 0.52 µg/mL

## Fc1ccc(C[n+]2ccc3ccnc4c3c2-c2ccccc2-4)cc1.[Br-]
Plasmodium falciparum
  IC50: 0.017 µg/mL
[1]
  Activity: Non-Toxic
[2]
  IC50: 7.5 µg/mL
[4]
  IC50: 6 µg/mL
DNA topoisomerase 1
  IC50: 127 µM
Cryptococcus neoformans
  IC50: 0.87 µg/mL
  MIC80: 3.12 µg/mL
[5]
  IC50: > 10 µg/mL
[6]
  IC50: 1.5 µg/mL
Candida albicans
  IC50: 9.33 µg/mL
  MIC80: 12.5 µg/mL
[7]
  Ratio IC50: 0.8
[8]
  IC50: 40 µg/mL

## CCOC(=O)C[n+]1ccc2c3c(nc4ccccc42)-c2ccccc2-c31.[Br-]
Plasmodium falciparum
  IC50: 0.56 µg/mL
[1]
  Activity: Non-Toxic
[4]
  IC50: > 10 µg/mL
DNA topoisomerase 1
  IC50: 5.7 µM
[6]
  IC50: 5.9 µg/mL
[7]
  Ratio IC50: 0.96
[8]
  IC50: 2.3 µg/mL

## [Br-].c1ccc(C[n+]2ccc3ccnc4c3c2-c2ccccc2-4)cc1
Plasmodium falciparum
  IC50: 0.0225 µg/mL
[1]
  Activity: Non-Toxic
[4]
  IC50: 5.4 µg/mL
DNA topoisomerase 1
  IC50: 101 µM
Cryptococcus neoformans
  IC50: 0.43 µg/mL
  MIC80: 1.56 µg/mL
[6]
  IC50: 1.5 µg/mL
Candida albicans
  IC50: 4.17 µg/mL
  MIC80: 6.25 µg/mL
[7]
  Ratio IC50: 0.5
[8]
  IC50: 19 µg/mL

## C[n+]1ccc2ccnc3c2c1-c1ccccc1-3.[I-]
Plasmodium falciparum
  IC50: 0.06 µg/mL
[1]
  Activity: Non-Toxic
DNA topoisomerase 1
  IC50: 28.9 µM
Cryptococcus neoformans
  IC50: 10 µg/mL
  MIC80: 50 µg/mL
[6]
  IC50: > 10 µg/mL
[7]
  Ratio IC50: 1
[8]
  IC50: 10 µg/mL

## Cc1cc(C)cc(CS(=O)(=O)[O-])c1.N[n+]1ccc2ccnc3c2c1-c1ccccc1-3
Plasmodium falciparum
  IC50: 3.2 µg/mL
[1]
  Activity: Non-Toxic
[4]
  IC50: > 10 µg/mL
DNA topoisomerase 1
  IC50: 35.8 µM
Cryptococcus neoformans
  IC50: 19.7 µg/mL
  MIC80: 50 µg/mL
[7]
  Ratio IC50: 0.5
[8]
  IC50: 7.5 µg/mL

## Fc1ccc(C[n+]2ccc3ccnc4c3c2-c2ccccc2-4)c(F)c1.[Br-]
Plasmodium falciparum
  IC50: 0.015 µg/mL
[1]
  Activity: Non-Toxic
[4]
  IC50: 6.2 µg/mL
DNA topoisomerase 1
  IC50: 109 µM
Cryptococcus neoformans
  IC50: 0.58 µg/mL
  MIC80: 1.56 µg/mL
[6]
  IC50: 2.8 µg/mL
Candida albicans
  IC50: 5.33 µg/mL
  MIC80: 6.25 µg/mL
[7]
  Ratio IC50: 0.71
[8]
  IC50: 32 µg/mL

## CCOC(=O)C[n+]1ccc2ccnc3c2c1-c1ccccc1-3.[Br-]
Plasmodium falciparum
  IC50: 0.5 µg/mL
[1]
  Activity: Non-Toxic
DNA topoisomerase 1
  IC50: 242 µM
[6]
  IC50: 7.6 µg/mL
[7]
  Ratio IC50: 0.83
[8]
  IC50: 75 µg/mL

## [Br-].c1ccc(C[n+]2ccc3cc(-c4ccccc4)nc4c3c2-c2ccccc2-4)cc1
Plasmodium falciparum
  IC50: 0.04 µg/mL
[1]
  Activity: Non-Toxic
[2]
  IC50: 1.2 µg/mL
[4]
  IC50: 0.7 µg/mL
DNA topoisomerase 1
  IC50: 9.75 µM
Cryptococcus neoformans
  IC50: 0.95 µg/mL
  MIC80: 3.12 µg/mL
[5]
  IC50: 1 µg/mL
[6]
  IC50: 0.25 µg/mL
Candida albicans
  IC50: 1.5 µg/mL
  MIC80: 3.12 µg/mL
[7]
  Ratio IC50: 0.98
[8]
  IC50: 4.3 µg/mL

## C[n+]1ccc2c3c(nc4ccccc42)-c2ccccc2-c31
[7]
  Ratio IC50: 0.83 and 1

## Fc1ccc2c(c1)-c1c3c-2nccc3cc[n+]1Cc1ccccc1.[Br-]
Plasmodium falciparum
  IC50: 0.033 µg/mL
[1]
  Activity: Non-Toxic
[2]
  IC50: 2.5 µg/mL
[3]
  MIC80: 50 µg/mL
[4]
  IC50: 5.6 µg/mL
Cryptococcus neoformans
  IC50: 0.52 µg/mL
  MIC80: 0.78 µg/mL
[5]
  IC50: 1.3 µg/mL
[6]
  IC50: 0.53 µg/mL
Candida albicans
  IC50: 1.5 µg/mL
  MIC80: 3.12 µg/mL

## O=C(C[n+]1ccc2ccnc3c2c1-c1ccccc1-3)c1ccccc1.[Br-]
Plasmodium falciparum
  IC50: 0.17 µg/mL
[1]
  Activity: Non-Toxic
[2]
  IC50: > 10 µg/mL
DNA topoisomerase 1
  IC50: 136 µM
Cryptococcus neoformans
  IC50: 6.18 µg/mL
  MIC80: 25 µg/mL
[5]
  IC50: > 10 µg/mL
[6]
  IC50: 6 µg/mL
[7]
  Ratio IC50: 0.91
[8]
  IC50: 50 µg/mL

## Cc1cc2cc[n+](Cc3ccccc3)c3c2c(n1)-c1ccccc1-3.[Br-]
Plasmodium falciparum
  IC50: 0.095 µg/mL
[1]
  Activity: Non-Toxic
[2]
  IC50: 3.5 µg/mL
[4]
  IC50: 4.2 µg/mL
DNA topoisomerase 1
  IC50: 30.8 µM
Cryptococcus neoformans
  IC50: 0.82 µg/mL
  MIC80: 1.56 µg/mL
[5]
  IC50: > 10 µg/mL
[6]
  IC50: 1.7 µg/mL
Candida albicans
  IC50: 13.3 µg/mL
  MIC80: 25 µg/mL
[7]
  Ratio IC50: 0.92
[8]
  IC50: 11 µg/mL
